Reference: paper PMC9540497 (Clinical Pharmacology and Therapeutics, 2022)
Where two headings read alike, the source gives them in different places. Each block holds one molecule with its values, some of them ahead of it.

Key:
[1] = assay type: in vivo, human; conditions: for AUC(0-inf) / Cmax / half-life / Tmax: female, human, plasma, oral; for AUC(0-inf): AUC0–inf; for AUC(0-inf) / Cmax: mean (CV%); for half-life: t 1/2, mean (CV%); for Tmax: median (minimum, maximum)
Summary of the method: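 Healthy women received a single oral contraceptive dose (0.03 mg EE, 3 mg DRSP) fed on days 1, 8 and 18, with test compound 600 mg once daily on days 8–23. Blood was drawn predose and at 0.5–120 h postdose. EE and DRSP were measured by validated UHPLC-MS/MS (LLOQ 2.5 pg/mL and 0.5 ng/mL). LS geometric mean ratios (90% CI) of ln Cmax and AUC0–inf came from a mixed model (day fixed, subject random).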

[2] = molecular target: T1, SULT1E1 (Homo sapiens, UniProt P49888); experiment: SULT1E1 in vitro inhibition test; assay type: biochemical
T1 sequence (P49888 1-294): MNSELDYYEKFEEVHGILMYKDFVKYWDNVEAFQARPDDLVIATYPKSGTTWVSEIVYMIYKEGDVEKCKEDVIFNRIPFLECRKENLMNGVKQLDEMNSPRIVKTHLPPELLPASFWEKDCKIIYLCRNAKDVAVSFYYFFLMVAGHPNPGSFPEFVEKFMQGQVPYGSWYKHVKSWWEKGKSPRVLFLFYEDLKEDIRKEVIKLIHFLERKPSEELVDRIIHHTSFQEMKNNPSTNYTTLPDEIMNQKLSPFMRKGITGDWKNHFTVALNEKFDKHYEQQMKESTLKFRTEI
Summary of the method: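 Recombinant human SULT1E1 expressed in E. coli was incubated with EE 5 nM as substrate. Test compound was tested at 0.8, 2, 8, 20, 80 and 200 µM, with quercetin 0.5 µM as positive control and a DMSO solvent control. Metabolite formation was read by UHPLC-MS/MS peak area, and activity was expressed relative to solvent control (n = 3). IC50 came from a sigmoidal fit; tentative Ki came from Cheng–Prusoff assuming competitive inhibition and substrate concentration equal to Km.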

[3] = molecular target: T2, UGT1A1 (Homo sapiens, UniProt P22309); assay type: in vivo; conditions: 600 mg q.d.; day 18 vs day 1; three subjects
T2 sequence (P22309 26-533): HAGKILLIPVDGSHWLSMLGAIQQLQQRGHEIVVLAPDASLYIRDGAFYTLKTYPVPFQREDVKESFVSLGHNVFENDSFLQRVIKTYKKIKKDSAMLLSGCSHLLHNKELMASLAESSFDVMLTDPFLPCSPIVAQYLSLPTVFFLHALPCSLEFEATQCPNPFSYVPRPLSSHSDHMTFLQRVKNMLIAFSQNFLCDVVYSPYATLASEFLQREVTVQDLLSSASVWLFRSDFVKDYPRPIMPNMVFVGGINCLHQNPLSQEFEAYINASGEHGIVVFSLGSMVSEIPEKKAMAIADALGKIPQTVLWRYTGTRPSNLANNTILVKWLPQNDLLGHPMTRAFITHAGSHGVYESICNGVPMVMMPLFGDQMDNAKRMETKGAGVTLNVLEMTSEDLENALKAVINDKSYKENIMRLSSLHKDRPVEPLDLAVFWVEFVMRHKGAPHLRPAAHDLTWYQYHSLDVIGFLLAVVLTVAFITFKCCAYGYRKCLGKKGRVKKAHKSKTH

[4] = molecular target: T1, SULT1E1; assay type: in vivo; conditions: 600 mg q.d.; day 18 vs day 1; three subjects
Summary of the method: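 Plasma from three subjects, sampled on day 1 (oral contraceptive alone) and day 18 (with test compound 600 mg q.d.), was split into duplicate aliquots. One aliquot was hydrolysed with purified arylsulfatase and the other with genetically modified β-glucuronidase, in 1 M Tris-HCl pH 8.0 buffer (stock), at 50°C for 1 h. Total EE was measured by LC-MS/MS. EE AUClast with and without hydrolysis was computed by linear-up/log-down trapezoids.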

[5] = Safety and tolerability; assay type: in vivo, human; conditions: 600 mg q.d. with oral contraceptive, healthy women
Summary of the method: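 Throughout the study in healthy women, TEAEs, serious TEAEs and TEAEs leading to discontinuation were monitored, covering oral contraceptive alone and co-administration with test compound 600 mg q.d. Intensity (mild/moderate) and investigator-judged relatedness were recorded. Clinical laboratory parameters, vital signs and ECG were also assessed.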

[6] = molecular target: T3, CYP3A4 (Homo sapiens, UniProt P08684); experiment: In vitro CYP3A4 inhibition and induction by ziritaxestat and predictions from it; assay type: in vitro ADME; conditions: data on file
[7] = molecular target: T3, CYP3A4; conditions: in vitro studies; cited from earlier work
[8] = molecular target: T3, CYP3A4; conditions: cited from earlier work
[9] = day 18 test vs. day 1 reference, ziritaxestat 600 mg q.d.
[10] = OC + ziritaxestat 600 mg q.d. (day 8, SD), n = 14
[11] = OC + ziritaxestat 600 mg q.d. (day 18, MD), n = 13

T3 sequence (P08684 whole entry): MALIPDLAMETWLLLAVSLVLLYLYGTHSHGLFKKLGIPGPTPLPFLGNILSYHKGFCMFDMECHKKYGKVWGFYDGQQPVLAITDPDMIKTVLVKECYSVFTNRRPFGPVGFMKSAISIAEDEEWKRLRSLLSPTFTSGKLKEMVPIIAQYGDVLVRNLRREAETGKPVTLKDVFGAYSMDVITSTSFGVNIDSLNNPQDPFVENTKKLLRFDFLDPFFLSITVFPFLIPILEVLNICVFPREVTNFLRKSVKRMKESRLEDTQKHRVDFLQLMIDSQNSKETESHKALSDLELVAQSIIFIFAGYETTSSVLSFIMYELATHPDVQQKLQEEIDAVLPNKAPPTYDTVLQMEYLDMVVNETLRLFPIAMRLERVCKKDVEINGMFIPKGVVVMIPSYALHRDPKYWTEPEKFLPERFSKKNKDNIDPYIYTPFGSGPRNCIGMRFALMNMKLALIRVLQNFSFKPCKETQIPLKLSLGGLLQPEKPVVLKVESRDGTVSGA

increase of AUC0–inf on co-administration with ziritaxestat [1, 9]: 2.4 fold
increase of Cmax on co-administration with ziritaxestat [1, 9]: 2.8 fold
AUC(0-inf) [1, 10]: 2.02 ng·h/mL
AUC(0-inf) [1, 11]: 2.18 ng·h/mL
AUC(0-inf) ([1]; OC alone (day 1), n = 15, fed): 0.967 ng·h/mL
Cmax [1, 10]: 0.122 ng/mL
Cmax ([1]; OC alone (day 1), n = 15): 0.047 ng/mL
half-life [1, 10]: 30.1 h
half-life ([1]; OC alone (day 1), n = 15): 22 h
Structure (SMILES): C#C[C@]1(O)CC[C@H]2[C@@H]3CCc4cc(O)ccc4[C@H]3CC[C@@]21C [Ethinyl estradiol, ethinyl estradiol]

inhibition at 0.5 µM ([2]; read-out: inhibition of SULT1E1): 66%
Structure (SMILES): O=c1c(O)c(-c2ccc(O)c(O)c2)oc2cc(O)cc(O)c12 [quercetin, Quercetin]

IC50 [2]: < 800 nM
effect on EE glucuronidation in vivo (in words) [3]: potential weak inhibitory effect
effect on EE sulfation in vivo (in words) [4]: potent inhibitor of sulfation
mode of CYP3A4 inhibition [6]: competitive and reversible
Structure (SMILES): CCc1nc2c(C)cc(N3CCN(CC(=O)N4CC(O)C4)CC3)cn2c1N(C)c1nc(-c2ccc(F)cc2)c(C#N)s1 [ziritaxestat]
tolerability (in words) [5]: generally well tolerated
CYP3A4 induction and inhibition in vitro (in words) [7]: weak inducer and inhibitor

Structure (SMILES): CC(C)(C)NC(=O)N[C@H](C(=O)N1C[C@H]2[C@@H]([C@H]1C(=O)NC(CC1CCC1)C(=O)C(N)=O)C2(C)C)C(C)(C)C (some centres unmarked) [boceprevir]
increase in DRSP exposure on co-administration ([8]; strong CYP3A4 inhibition): 100%

Structure (SMILES): C[C@@H](c1ncncc1F)[C@](O)(Cn1cncn1)c1ccc(F)cc1F [voriconazole]
increase of the systemic exposure of EE on co-administration ([8]; strong CYP3A4 inhibitor co-administered): 60%

AUC(0-inf) [1, 10]: 686 ng·h/mL
AUC(0-inf) [1, 11]: 708 ng·h/mL
AUC(0-inf) ([1]; OC alone (day 1), n = 15): 574 ng·h/mL
Cmax [1, 10]: 21.4 ng/mL
Cmax [1, 11]: 22.6 ng/mL
Cmax ([1]; OC alone (day 1), n = 15): 20.7 ng/mL
Tmax [1, 10]: 2.5 h
Tmax [1, 11]: 4 h
half-life [1, 10]: 44.7 h
half-life [1, 11]: 43.4 h
half-life ([1]; OC alone (day 1), n = 15): 39 h
Structure (SMILES): C[C@]12CCC(=O)C=C1[C@@H]1C[C@@H]1[C@H]1[C@@H]3[C@@H]4C[C@@H]4[C@@]4(CCC(=O)O4)[C@@]3(C)CC[C@@H]12 [Drospirenone, drospirenone]
